Data on ten compounds can be found in ChEMBL document CHEMBL3758075, “Synthesis and pharmacological evaluation of nucleoside prodrugs designed to target siderophore biosynthesis in Mycobacterium tuberculosis” (Bioorg Med Chem, 2016).

Structures are written as SMILES.

A short description of series [1]: Drug level in pH 7.4 HEPES buffer treated with 100 uM 9-[3-O-(Acetyl)-2,5-dideoxy-2-fluoro-5-{N-(N-2-hydroxybenzoyl)sulfamoyl}amino-b-D-ribofuranosyl]adenine triethylammonium salt for 2 hrs by HPLC analysis. The series is classed as physicochemical. The conditions noted are these: pH 7.4, 2 h. In outline:
(§1)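 Compound 100 µM (2% DMSO final) incubated in triplicate at 37 °C in simulated gastric fluid pH 1.2 or 100 mM HEPES pH 7.4. Samples taken at 0 and 120 min, placed on ice and analysed by RP-HPLC for prodrug and released parent; percentage of prodrug remaining at 120 min calculated.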

Series [2] in a line: Aqueous stability in pH 7.4 HEPES buffer assessed as compound remaining after 2 hrs by HPLC method. The series is classed as physicochemical. Particulars: pH 7.4, 2 h. In outline:
as §1

Series [3] can be described thus: Retention time of compound by RP-HPLC method. It is filed as physicochemical. The gist of the method: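 Reversed-phase C18 column (5 µm, 4.6 × 250 mm). Mobile phase 20 mM triethylammonium bicarbonate pH 7.5 / acetonitrile. Gradient 5–70% acetonitrile over 10 min, then 90% to 16 min, then 3 min re-equilibration at 5%.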
Series [4] in a line: Aqueous stability in pH 1.2 simulated gastric fluid assessed as compound remaining after 2 hrs by HPLC method. The series is classed as physicochemical. The conditions noted are these: simulated gi fluid, pH 1.2, 2 h. The gist of the method: as §1
The subject of series [5] is Plasma. Nature of the series: Stability in Sprague-Dawley rat plasma assessed as residual compound after 6 hrs by HPLC method. The series is classed as ADME, cell-free. In outline: (§2)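 Pooled female plasma (CD-1 mouse, Sprague-Dawley rat, human) preincubated 5 min at 37 °C, then spiked from a 10 mM DMSO stock; triplicate. Samples at 0–360 min quenched with equal volume 10% TCA, centrifuged, supernatant run on HPLC. Half-life or percentage remaining at 6 h derived.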

Series [6] is described as follows: Aqueous stability in pH 1.2 simulated gastric fluid assessed as prodrug remaining at 100 uM after 2 hrs by HPLC method. The series is classed as physicochemical. Particulars: simulated gi fluid, pH 1.2, 2 h. The gist of the method: as §1
Series [7] is described as follows: Aqueous stability in pH 7.4 HEPES buffer assessed as prodrug remaining at 100 uM after 2 hrs by HPLC method. The series is classed as physicochemical. The conditions noted are these: pH 7.4, 2 h. In outline: as §1
Series [8] concerns Plasma. Kind of series: Stability in human plasma assessed as residual compound after 6 hrs by HPLC method. It is filed as ADME, cell-free. In outline: as §2
Series [9] has as its system Plasma. Kind of series: Half life in CD-1 mouse plasma assessed as N-(N-(((2R,3R,4R,5R)-5-(6-amino-9H-purin-9-yl)-4-fluoro-3-hydroxytetrahydrofuran-2-yl)methyl)sulfamoyl)-2-hydroxybenzamide by HPLC method. It is filed as ADME, cell-free. The gist of the method:
as §2

Series [10] in a line: Permeability from apical to basolateral side in human Caco2 cells assessed as prodrug remaining in apical side for 2 hrs by HPLC method. Particulars: caco-2, 2 h. The series is classed as ADME, cell-based. In outline: (§3)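 Bidirectional Caco-2 transwell run (21-day monolayers, TER >300 Ωcm2, apical pH 6.0 / basolateral pH 7.4 buffers, 100 µM donor). Intact prodrug left in the apical and basolateral compartments at 2 h quantified by reversed-phase HPLC, with hydrolysis to parent tracked.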

The nature of series [11]: Apparent permeability from apical to basolateral side in human Caco2 cells at 100 uM incubated for 2 hrs by HPLC method. The series is classed as ADME, cell-based. The conditions noted are these: Caco-2. The gist of the method:
(§4)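 Caco-2 cells (passage 50–70) grown 21 days on 0.4 µm transwell inserts; wells with TER >300 Ωcm2 used. Apical CAB pH 6.0, basolateral CAB pH 7.4, preincubated 60 min at 65 rpm. Test compound 100 µM in donor with lucifer yellow for tight-junction integrity. Acceptor levels of prodrug plus hydrolyzed parent measured by HPLC over time with cumulative sampling. Papp = flux/(area × C0); efflux ratio = BL-AP/AP-BL.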

Series [12] has as its system Plasma. Nature of the series: Stability in CD-1 mouse plasma assessed as residual compound after 6 hrs by HPLC method. The series is classed as ADME, cell-free. The gist of the method: as §2
Series [13] in a line: Permeability from apical to basolateral side in human Caco2 cells assessed as prodrug remaining in basolateral side for 2 hrs by HPLC method. It is filed as ADME, cell-based. The conditions noted are these: caco-2, 2 h. In outline:
as §3

A short description of series [14]: Permeability from basolateral to apical side in human Caco2 cells assessed as prodrug remaining in basolateral side for 2 hrs by HPLC method. It is filed as ADME, cell-based. The conditions noted are these: caco-2, 2 h. In outline: as §3
A short description of series [15]: Apparent permeability from basolateral to apical side in human Caco2 cells at 100 uM incubated for 2 hrs by HPLC method. It is filed as ADME, cell-based. Particulars: Caco-2. The gist of the method:
as §4

Series [16] can be described thus: Efflux ratio of permeability from basolateral to apical side over apical to basolateral side in human Caco2 cells incubated for 2 hrs by HPLC method. The series is classed as ADME, cell-based. Particulars: Caco-2. In outline: as §4
Series [17] can be described thus: Permeability from basolateral to apical side in human Caco2 cells assessed as prodrug remaining in apical side for 2 hrs by HPLC method. The conditions noted are these: caco-2, 2 h. The series is classed as ADME, cell-based. In outline: as §3
Series [18] relates to Plasma. Nature of the series: Half life in Sprague-Dawley rat plasma assessed as N-(N-(((2R,3R,4R,5R)-5-(6-amino-9H-purin-9-yl)-4-fluoro-3-hydroxytetrahydrofuran-2-yl)methyl)sulfamoyl)-2-hydroxybenzamide by HPLC method. It is filed as ADME, cell-free. The gist of the method: as §2

Take `Nc1ncnc2c1ncn2[C@@H]1O[C@H](CNS(=O)(=O)NC(=O)c2ccccc2O)[C@@H](O)[C@H]1F`: in series [1], the Drug metabolism result was “metabolite_detected”. Besides, the Stability in series [2] and in series [4] was 100% each time. Also, the Retention_time in [3] came to 8.9 min.

In series [3], `Nc1ncnc2c1ncn2[C@@H]1O[C@H](COS(=O)(=O)NC(=O)c2ccccc2O)[C@@H](O)[C@H]1O` had a Retention_time of 7.8 min.

In the case of `CCCCC(=O)O[C@H]1[C@@H](F)[C@H](n2cnc3c(N)ncnc32)O[C@@H]1CNS(=O)(=O)NC(=O)c1ccccc1O.CCN(CC)CC`, the Stability was 53% with Plasma [5], 98% in series [6], 100% in [7] and 66% with Plasma [8]. Moreover, in [3], the Retention_time is 11.9 min. Further, the t1/2 with Plasma [9] was found to be 1.6 h.

On to `CCCCCCCCCCCC(=O)O[C@H]1[C@@H](F)[C@H](n2cnc3c(N)ncnc32)O[C@@H]1CNS(=O)(=O)NC(=O)c1ccccc1O.CCN(CC)CC`, for which the Stability in the series with Plasma [5] is given as 95%; in [6], 76%; in [7] it was 100%; in the series on Plasma [8], 98%. This compound registered a Retention_time in series [3] of 9.9 min. In the series on Plasma [9], the t1/2 stood at 1.6 h.

For `CCC(CC)C(=O)O[C@H]1[C@@H](F)[C@H](n2cnc3c(N)ncnc32)O[C@@H]1CNS(=O)(=O)NC(=O)c1ccccc1O.CCN(CC)CC`, the Stability with Plasma [5] is 93%; in series [6] it was 100%; in series [7], 100%; with Plasma [8], 94%; with Plasma [12], 83%. The permeability in series [10] turned out to be 97%; in series [13], 90%; in series [14], 99%; in series [17] it was 78%. Besides, in [11], the apical-to-basolateral permeability (Papp A→B) at 2 h, 100 µM stood at 0.5 ×10⁻⁶ cm/s. Further, the Papp B→A at 2 h, 100 µM in [15] was determined as 3.8 ×10⁻⁶ cm/s. Also, in series [16], the efflux ratio at 2 h is 7.6.

Consider `CCC(=O)O[C@H]1[C@@H](F)[C@H](n2cnc3c(N)ncnc32)O[C@@H]1CNS(=O)(=O)NC(=O)c1ccccc1O.CCN(CC)CC`, for which the Stability in the series with Plasma [5] is given as 58%; in series [6], 97%; in series [7], 100%; in the series with Plasma [8], 70%. The Retention_time in series [3] is 10 min. Further, in the series with Plasma [9], the t1/2 was 3.3 h.

For `CC(C)C(=O)O[C@H]1[C@@H](F)[C@H](n2cnc3c(N)ncnc32)O[C@@H]1CNS(=O)(=O)NC(=O)c1ccccc1O.CCN(CC)CC`, the results for the Stability (in the series with Plasma [5]; in series [6]; in [7]) were 72%, 98% and 100%, respectively. Further, the permeability in [10] is recorded as 88%; in series [13], 73%; in [14], 95%; in [17], 53%. Besides, in series [11], the Papp A→B at 2 h, 100 µM was 0.4 ×10⁻⁶ cm/s. Also, in [3], the Retention_time worked out at 10.7 min. In addition, the Papp B→A at 2 h, 100 µM in [15] was determined as 3.4 ×10⁻⁶ cm/s. In series [16], the efflux ratio at 2 h came to 8.5. The t1/2 in the series on Plasma [9] stood at 3.7 h.

Regarding `CCCCCCCC(=O)O[C@H]1[C@@H](F)[C@H](n2cnc3c(N)ncnc32)O[C@@H]1CNS(=O)(=O)NC(=O)c1ccccc1O.CCN(CC)CC`, the Stability is reported as 86% in the series with Plasma [5], 93% in series [6] and 98% in series [7]. Further, the permeability in [10] is 29%; in [13], 3%; in [14] it was 90%; in series [17], 1%. The Papp A→B at 2 h, 100 µM in [11] is 3.9 ×10⁻⁶ cm/s. In [3], this compound registered a Retention_time of 13.7 min. In series [15], the Papp B→A at 2 h, 100 µM turned out to be 6.9 ×10⁻⁶ cm/s. Besides, the efflux ratio at 2 h in series [16] was determined as 1.8. Further, the t1/2 with Plasma [9] came out at 0.7 h.

As for `CC(=O)O[C@H]1[C@@H](F)[C@H](n2cnc3c(N)ncnc32)O[C@@H]1CNS(=O)(=O)NC(=O)c1ccccc1O.CCN(CC)CC`, the permeability came out at 93% in [10], 81% in [13], 86% in series [14] and 88% in series [17]. In addition, the Stability in series [6] is 97%; in series [7], 92%; in the series with Plasma [8], 61%. The Papp A→B at 2 h, 100 µM in [11] stood at 1.1 ×10⁻⁶ cm/s. The Retention_time in [3] came out at 9.5 min. In series [15], the Papp B→A at 2 h, 100 µM was 1.6 ×10⁻⁶ cm/s. Besides, the efflux ratio at 2 h in series [16] came out at 1.5. The t1/2 was determined as 5.7 h in the series with Plasma [18] and 4.6 h in the series with Plasma [9].

Take `CCCC(=O)O[C@H]1[C@@H](F)[C@H](n2cnc3c(N)ncnc32)O[C@@H]1CNS(=O)(=O)NC(=O)c1ccccc1O.CCN(CC)CC`: the Stability in the series with Plasma [5] is on record as 61%; in series [6], 97%; in series [7] it was 100%; in the series on Plasma [8], 64%. The permeability in series [10] was 74%; in series [13] it was 63%; in [14] it was 93%; in [17] it was 15%. Moreover, the Papp A→B at 2 h, 100 µM in series [11] came to 0.5 ×10⁻⁶ cm/s. The compound also gave a Retention_time in [3] of 10.4 min. Moreover, the Papp B→A at 2 h, 100 µM in [15] was found to be 3.5 ×10⁻⁶ cm/s. Moreover, the efflux ratio at 2 h in [16] turned out to be 7. The t1/2 in the series with Plasma [9] was 2.2 h.
